Data as given in ChEMBL document CHEMBL2034880, “Synthesis and biological evaluation of pyrimidine-based dual inhibitors of human epidermal growth factor receptor 1 (HER-1) and HER-2 tyrosine kinases” (J Med Chem, 2012).
Blank lines part the entries; values can stand above or below the compound they belong to.

Legend:
SK-BR-3 = experiment: Cytotoxicity against human SKBR3 cells overexpressing HER-2 gene after 72 hrs by SRB assay; type: functional, cell-based; details: SK-BR-3, 72 h
Method in brief: (§1)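 A431 and SK-Br3 cells grown in DMEM (4.5 g/L glucose, 1.5 g/L sodium bicarbonate) with 10% FBS at 37 °C, humidified 5% CO2. Proliferation/growth inhibition IC50 values are means of three independent experiments, each run in duplicate.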

A-431 = experiment: Cytotoxicity against human A431 cells overexpressing HER-1 gene after 72 hrs by SRB assay; type: functional, cell-based; details: A-431, 72 h; method in brief: as §1
[1] = Half life in dog liver microsomes at 5 uM
[2] = Half life in mouse liver microsomes at 5 uM
[3] = Half life in rat liver microsomes at 5 uM
[4] = Half life in human liver microsomes at 5 uM
[5] = Oral bioavailability in ICR mouse at 10 mg/kg; type: ADME, organism-based; details: in vivo
Method in brief: (§2)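 Male ICR mice (27 5 g) and male Sprague-Dawley rats (250 10 g), n = 3 per route. Single oral gavage dose (mice 10 mg/kg, rats 5 mg/kg) and tail-vein iv dose (mice 2 mg/kg, rats 1 mg/kg). Compound given as HCl salt in 30% PEG400 and 5% ethanol in distilled water. Jugular blood drawn at set times over at least 24 h into heparin. Plasma level measured by LC/MS/MS after acetonitrile protein precipitation.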

[6] = Cmax in ICR mouse at 10 mg/kg, po; type: ADME, organism-based; design: dose 10 mg/kg, route oral; details: in vivo; method in brief: as §2
[7] = AUC (0 to last) in ICR mouse at 10 mg/kg, po; type: ADME, organism-based; design: time 0 - last, dose 10 mg/kg, route oral; details: plasma; method in brief: as §2
[8] = Oral bioavailability in Sprague-Dawley rat at 5 mg/kg; type: ADME, organism-based; details: in vivo; method in brief: as §2
[9] = Half life in Sprague-Dawley rat at 5 mg/kg, po; type: ADME, organism-based; design: dose 5 mg/kg, route oral; details: in vivo; method in brief: as §2
[10] = AUC (0 to last) in Sprague-Dawley rat at 5 mg/kg, po; type: ADME, organism-based; design: dose 5 mg/kg, route oral, time 0 - last; details: plasma; method in brief: as §2
[11] = Half life in ICR mouse at 10 mg/kg, po; type: ADME, organism-based; design: dose 10 mg/kg, route oral; details: in vivo; method in brief: as §2
[12] = Cmax in Sprague-Dawley rat at 5 mg/kg, po; type: ADME, organism-based; design: dose 5 mg/kg, route oral; details: in vivo; method in brief: as §2
[13] = biological target: Serine/threonine-protein kinase pim-1 (Homo sapiens, UniProt P11309); details: 3 uM
Insulin receptor = Insulin receptor (Homo sapiens, UniProt P06213); details: 3 uM
[14] = biological target: 5'-AMP-activated protein kinase catalytic subunit alpha-1 (Homo sapiens, UniProt Q13131); details: 3 uM
[15] = biological target: Serine/threonine-protein kinase STK11 (Homo sapiens) (UniProt Q15831); details: 3 uM
[16] = biological target: Platelet-derived growth factor receptor beta (Homo sapiens, UniProt P09619); details: 3 uM
[17] = biological target: Aurora kinase A (Homo sapiens) (UniProt O14965); experiment: Inhibition of Aurora A at 3 uM
Chain of Aurora kinase A (Homo sapiens) (O14965 whole entry): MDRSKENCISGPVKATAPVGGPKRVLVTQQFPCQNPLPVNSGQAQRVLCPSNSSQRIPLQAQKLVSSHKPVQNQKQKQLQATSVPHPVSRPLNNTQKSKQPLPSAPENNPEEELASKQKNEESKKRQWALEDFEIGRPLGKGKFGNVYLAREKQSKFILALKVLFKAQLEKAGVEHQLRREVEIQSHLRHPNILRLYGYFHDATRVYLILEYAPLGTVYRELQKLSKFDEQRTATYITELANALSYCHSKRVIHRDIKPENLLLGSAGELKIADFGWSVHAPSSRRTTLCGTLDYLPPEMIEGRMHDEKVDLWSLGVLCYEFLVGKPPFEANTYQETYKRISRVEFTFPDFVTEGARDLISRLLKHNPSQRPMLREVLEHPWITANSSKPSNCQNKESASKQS

[18] = biological target: Dual specificity mitogen-activated protein kinase kinase 1 (Homo sapiens, UniProt Q02750); details: 3 uM
[19] = biological target: Hepatocyte growth factor receptor (Homo sapiens, UniProt P08581); experiment: Inhibition of MET at 3 uM
[20] = biological target: Tyrosine-protein kinase JAK2 (Homo sapiens, UniProt O60674); details: 3 uM
[21] = biological target: Insulin-like growth factor 1 receptor (Homo sapiens, UniProt P08069); details: 3 uM
[22] = biological target: Tyrosine-protein kinase SYK (Homo sapiens, UniProt P43405); experiment: Inhibition of Syk at 3 uM
[23] = biological target: Tyrosine-protein kinase Blk (Homo sapiens) (UniProt P51451); experiment: Inhibition of Blk at 3 uM
[24] = biological target: Mast/stem cell growth factor receptor Kit (Homo sapiens, UniProt P10721); details: 3 uM
Chain of Mast/stem cell growth factor receptor Kit (P10721 whole entry): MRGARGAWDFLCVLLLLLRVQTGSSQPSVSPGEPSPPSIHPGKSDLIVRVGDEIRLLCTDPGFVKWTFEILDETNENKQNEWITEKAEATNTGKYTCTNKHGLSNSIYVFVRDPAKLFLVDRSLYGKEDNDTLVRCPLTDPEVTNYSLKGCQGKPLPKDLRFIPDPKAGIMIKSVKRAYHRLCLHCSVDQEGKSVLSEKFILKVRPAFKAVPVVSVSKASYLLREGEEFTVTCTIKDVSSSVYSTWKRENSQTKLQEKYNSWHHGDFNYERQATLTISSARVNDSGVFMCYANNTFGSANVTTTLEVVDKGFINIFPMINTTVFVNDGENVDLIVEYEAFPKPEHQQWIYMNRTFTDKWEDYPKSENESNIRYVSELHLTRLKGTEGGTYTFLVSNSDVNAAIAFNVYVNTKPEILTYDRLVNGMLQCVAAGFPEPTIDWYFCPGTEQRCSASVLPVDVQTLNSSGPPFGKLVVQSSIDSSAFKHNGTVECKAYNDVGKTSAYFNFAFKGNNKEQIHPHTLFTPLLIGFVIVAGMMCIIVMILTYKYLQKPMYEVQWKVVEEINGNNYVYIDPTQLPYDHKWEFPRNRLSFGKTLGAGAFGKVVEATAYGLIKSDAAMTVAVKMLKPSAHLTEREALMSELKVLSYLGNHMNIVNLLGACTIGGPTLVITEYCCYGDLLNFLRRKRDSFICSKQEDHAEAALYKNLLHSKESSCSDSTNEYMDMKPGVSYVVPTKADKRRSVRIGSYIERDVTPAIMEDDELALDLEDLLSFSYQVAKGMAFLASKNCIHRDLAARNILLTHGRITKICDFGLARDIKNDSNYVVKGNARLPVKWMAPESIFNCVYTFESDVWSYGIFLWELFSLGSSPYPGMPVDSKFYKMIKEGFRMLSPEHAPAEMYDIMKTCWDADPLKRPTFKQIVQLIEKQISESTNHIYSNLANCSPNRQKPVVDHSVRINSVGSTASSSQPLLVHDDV

[25] = biological target: T1, Receptor tyrosine-protein kinase erbB-2 (Homo sapiens, UniProt P04626); details: SK-BR-3, 1 uM
T1 sequence (P04626 whole entry): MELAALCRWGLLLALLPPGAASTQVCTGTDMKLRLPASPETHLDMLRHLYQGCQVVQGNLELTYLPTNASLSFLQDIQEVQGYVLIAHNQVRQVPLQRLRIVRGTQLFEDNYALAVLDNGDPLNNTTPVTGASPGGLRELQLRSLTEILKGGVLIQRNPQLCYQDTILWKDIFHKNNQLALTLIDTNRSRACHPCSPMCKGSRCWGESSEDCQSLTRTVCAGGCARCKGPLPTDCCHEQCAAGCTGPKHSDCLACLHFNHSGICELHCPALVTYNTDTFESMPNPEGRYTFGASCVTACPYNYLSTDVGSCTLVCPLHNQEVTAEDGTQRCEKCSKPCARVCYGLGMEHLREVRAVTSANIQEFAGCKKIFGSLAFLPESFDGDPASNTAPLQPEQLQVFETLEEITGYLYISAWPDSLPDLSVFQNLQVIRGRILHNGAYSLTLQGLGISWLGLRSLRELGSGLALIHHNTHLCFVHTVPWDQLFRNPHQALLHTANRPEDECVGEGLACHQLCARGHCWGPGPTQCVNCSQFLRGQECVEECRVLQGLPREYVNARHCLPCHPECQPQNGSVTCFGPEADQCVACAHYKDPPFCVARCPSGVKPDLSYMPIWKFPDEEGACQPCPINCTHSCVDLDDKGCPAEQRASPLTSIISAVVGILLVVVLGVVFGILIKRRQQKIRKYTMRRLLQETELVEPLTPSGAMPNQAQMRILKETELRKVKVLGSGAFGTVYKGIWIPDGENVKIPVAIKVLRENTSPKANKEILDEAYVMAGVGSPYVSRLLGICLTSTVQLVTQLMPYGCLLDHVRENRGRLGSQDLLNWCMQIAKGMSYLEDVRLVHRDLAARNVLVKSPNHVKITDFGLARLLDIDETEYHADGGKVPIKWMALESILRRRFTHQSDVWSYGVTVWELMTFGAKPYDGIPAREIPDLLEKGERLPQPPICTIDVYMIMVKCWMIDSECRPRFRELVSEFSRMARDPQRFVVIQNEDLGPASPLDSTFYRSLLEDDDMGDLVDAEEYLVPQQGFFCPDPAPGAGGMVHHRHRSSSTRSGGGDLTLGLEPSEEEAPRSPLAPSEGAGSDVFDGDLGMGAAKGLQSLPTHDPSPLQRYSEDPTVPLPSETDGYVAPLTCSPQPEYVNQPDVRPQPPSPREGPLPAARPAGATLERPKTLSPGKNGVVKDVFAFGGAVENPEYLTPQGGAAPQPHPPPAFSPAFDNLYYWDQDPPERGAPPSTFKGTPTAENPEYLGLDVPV

[26] = biological target: Platelet-derived growth factor receptor alpha (Homo sapiens, UniProt P16234); details: 3 uM
Chain of Platelet-derived growth factor receptor alpha (P16234 whole entry): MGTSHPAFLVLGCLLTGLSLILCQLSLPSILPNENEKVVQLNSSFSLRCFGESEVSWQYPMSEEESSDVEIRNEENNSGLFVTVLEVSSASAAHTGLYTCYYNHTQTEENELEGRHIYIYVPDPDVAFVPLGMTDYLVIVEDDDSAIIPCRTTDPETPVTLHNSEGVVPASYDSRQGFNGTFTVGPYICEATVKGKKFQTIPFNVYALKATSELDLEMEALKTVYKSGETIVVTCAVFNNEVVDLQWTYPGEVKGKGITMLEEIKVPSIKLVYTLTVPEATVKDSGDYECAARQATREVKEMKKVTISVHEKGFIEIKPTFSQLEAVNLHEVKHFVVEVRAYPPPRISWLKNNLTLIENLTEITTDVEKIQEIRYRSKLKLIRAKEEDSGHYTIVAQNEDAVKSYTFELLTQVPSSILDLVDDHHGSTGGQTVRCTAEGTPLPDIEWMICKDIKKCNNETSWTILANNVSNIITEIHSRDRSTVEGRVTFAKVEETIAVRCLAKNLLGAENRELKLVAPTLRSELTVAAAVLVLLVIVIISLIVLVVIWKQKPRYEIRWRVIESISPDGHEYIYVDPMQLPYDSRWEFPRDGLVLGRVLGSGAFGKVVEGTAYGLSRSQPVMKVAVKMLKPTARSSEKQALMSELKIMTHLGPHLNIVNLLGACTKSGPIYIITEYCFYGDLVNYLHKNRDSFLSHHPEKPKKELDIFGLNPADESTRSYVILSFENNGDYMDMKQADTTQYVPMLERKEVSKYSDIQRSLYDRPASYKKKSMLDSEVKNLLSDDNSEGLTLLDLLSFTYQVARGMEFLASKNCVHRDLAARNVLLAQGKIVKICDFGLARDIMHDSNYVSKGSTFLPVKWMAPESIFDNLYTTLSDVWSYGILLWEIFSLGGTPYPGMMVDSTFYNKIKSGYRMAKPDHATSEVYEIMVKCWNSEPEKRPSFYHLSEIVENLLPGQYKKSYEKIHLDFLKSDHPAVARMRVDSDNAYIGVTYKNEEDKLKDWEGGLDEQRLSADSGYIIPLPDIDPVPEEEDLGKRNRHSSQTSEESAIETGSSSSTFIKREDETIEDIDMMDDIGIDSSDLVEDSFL

[27] = biological target: Vascular endothelial growth factor receptor 1 (Homo sapiens, UniProt P17948); experiment: Inhibition of Flt1 at 3 uM
[28] = biological target: Tyrosine-protein kinase ABL1 (Homo sapiens, UniProt P00519); experiment: Inhibition of Abl at 3 uM
Chain of Tyrosine-protein kinase ABL1 (P00519 whole entry): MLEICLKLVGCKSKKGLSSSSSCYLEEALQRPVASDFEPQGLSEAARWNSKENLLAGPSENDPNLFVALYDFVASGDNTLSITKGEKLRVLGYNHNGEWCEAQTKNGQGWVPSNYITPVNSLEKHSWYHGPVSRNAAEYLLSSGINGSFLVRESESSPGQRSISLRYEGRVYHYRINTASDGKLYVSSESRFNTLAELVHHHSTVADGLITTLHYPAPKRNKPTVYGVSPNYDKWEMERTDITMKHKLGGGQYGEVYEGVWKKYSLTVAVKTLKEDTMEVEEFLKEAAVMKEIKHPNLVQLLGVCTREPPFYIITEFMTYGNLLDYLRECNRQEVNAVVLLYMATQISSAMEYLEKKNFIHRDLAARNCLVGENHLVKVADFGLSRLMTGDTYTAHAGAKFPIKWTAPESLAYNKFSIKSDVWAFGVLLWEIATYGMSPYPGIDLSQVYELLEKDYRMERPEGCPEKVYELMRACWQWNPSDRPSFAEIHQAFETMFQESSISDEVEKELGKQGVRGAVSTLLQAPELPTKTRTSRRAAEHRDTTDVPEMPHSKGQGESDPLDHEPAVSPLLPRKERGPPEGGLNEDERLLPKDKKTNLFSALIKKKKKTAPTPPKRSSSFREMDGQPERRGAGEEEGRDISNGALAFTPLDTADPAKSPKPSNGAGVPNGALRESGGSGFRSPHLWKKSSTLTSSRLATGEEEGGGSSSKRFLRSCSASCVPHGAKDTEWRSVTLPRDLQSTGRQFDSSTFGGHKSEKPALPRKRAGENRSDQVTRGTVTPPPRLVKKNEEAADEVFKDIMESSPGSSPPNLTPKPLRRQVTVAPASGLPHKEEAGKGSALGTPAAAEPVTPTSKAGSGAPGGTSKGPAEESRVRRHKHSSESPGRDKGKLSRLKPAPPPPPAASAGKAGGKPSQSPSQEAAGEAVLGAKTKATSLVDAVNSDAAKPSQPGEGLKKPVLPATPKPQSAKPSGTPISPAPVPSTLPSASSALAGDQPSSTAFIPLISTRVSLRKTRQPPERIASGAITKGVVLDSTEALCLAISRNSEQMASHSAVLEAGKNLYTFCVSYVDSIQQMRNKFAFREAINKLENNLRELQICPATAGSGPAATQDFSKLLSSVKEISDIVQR

[29] = biological target: T1, Receptor tyrosine-protein kinase erbB-2; details: SK-BR-3, 1 uM; remark: listed apart in the source
[30] = biological target: Fibroblast growth factor receptor 1 (Homo sapiens, UniProt P11362); details: 3 uM
[31] = biological target: Cyclin-dependent kinase 1/cyclin B1 (Homo sapiens) (UniProt P06493+P14635); details: 3 uM
[32] = biological target: Receptor-type tyrosine-protein kinase FLT3 (Homo sapiens) (UniProt P36888); details: 3 uM
Focal adhesion kinase 1 = Focal adhesion kinase 1 (Homo sapiens, UniProt Q05397); details: 3 uM

half-life at 5 µM ([1]; liver microsomes): > 100 min
half-life at 5 µM ([2]; liver microsomes): 48 min
half-life at 5 µM ([3]; liver microsomes): 59 min
half-life at 5 µM ([4]; liver microsomes): > 100 min
SMILES: C=CC(=O)NCc1coc(-c2c(N)ncnc2Nc2ccc(Oc3ccccc3)c(Cl)c2)n1
IC50 (SK-BR-3): 3.1 nM
IC50 (A-431): 60 nM

half-life at 5 µM ([1]; liver microsomes): > 100 min
half-life at 5 µM ([2]; liver microsomes): > 100 min
half-life at 5 µM ([3]; liver microsomes): 66 min
half-life at 5 µM ([4]; liver microsomes): > 100 min
SMILES: C=CC(=O)NCc1coc(-c2c(N)ncnc2Nc2ccc(Oc3ccc(F)cc3)c(Cl)c2)n1
IC50 (SK-BR-3): 6 nM
IC50 (A-431): 39 nM

bioavailability [5]: 21.6%
Cmax [6]: 282 ng/mL
AUC(0-t) [7]: 455 ng·h/mL
bioavailability [8]: 21.9%
half-life [9]: 194 min
AUC(0-t) [10]: 440 ng·h/mL
half-life [11]: 1660 min
Cmax [12]: 189 ng/mL
SMILES: C=CC(=O)NCc1coc(-c2c(N)ncnc2Nc2ccc(OCc3ccccn3)c(Cl)c2)n1.Cl

half-life at 5 µM ([1]; liver microsomes): > 100 min
half-life at 5 µM ([3]; liver microsomes): 29 min
half-life at 5 µM ([4]; liver microsomes): 45 min
SMILES: C=CC(=O)NCc1coc(-c2c(N)ncnc2Nc2ccc(OCc3cccc(F)c3)c(Cl)c2)n1
IC50 (SK-BR-3): 3.9 nM
IC50 (A-431): 59 nM

half-life at 5 µM ([1]; liver microsomes): 9 min
half-life at 5 µM ([2]; liver microsomes): 9 min
half-life at 5 µM ([3]; liver microsomes): 24 min
half-life at 5 µM ([4]; liver microsomes): 16 min
SMILES: C=CC(=O)NCc1coc(-c2c(N)ncnc2Nc2ccc(F)c(Cl)c2)n1
IC50 (SK-BR-3): 34.1 nM
IC50 (A-431): 52 nM

half-life at 5 µM ([1]; liver microsomes): 39 min
half-life at 5 µM ([2]; liver microsomes): 18 min
half-life at 5 µM ([3]; liver microsomes): 9 min
half-life at 5 µM ([4]; liver microsomes): 15 min
SMILES: C=CC(=O)NCc1coc(-c2c(N)ncnc2Nc2ccc(Oc3cccnc3)c(Cl)c2)n1
IC50 (SK-BR-3): 2.4 nM
IC50 (A-431): 68 nM

half-life at 5 µM ([1]; liver microsomes): > 100 min
half-life at 5 µM ([2]; liver microsomes): 57 min
half-life at 5 µM ([3]; liver microsomes): 51 min
half-life at 5 µM ([4]; liver microsomes): 96 min
SMILES: C=CC(=O)NCc1coc(-c2c(N)ncnc2Nc2ccc(Oc3cc(Cl)ccc3Cl)c(Cl)c2)n1
IC50 (SK-BR-3): 1.9 nM
IC50 (A-431): 184 nM

half-life at 5 µM ([1]; microsomes): 41 min
half-life at 5 µM ([2]; microsomes): 43 min
half-life at 5 µM ([3]; microsomes): 17 min
half-life at 5 µM ([4]; microsomes): 39 min
SMILES: C=CC(=O)NCc1coc(-c2c(N)ncnc2Nc2ccc(Oc3ccc(C)nc3)c(C)c2)n1
IC50 (SK-BR-3): 1.1 nM
IC50 (A-431): 64 nM

half-life at 5 µM ([1]; microsomes): 51 min
half-life at 5 µM ([2]; microsomes): 39 min
half-life at 5 µM ([3]; microsomes): 25 min
half-life at 5 µM ([4]; microsomes): > 100 min
SMILES: C=CC(=O)NCc1coc(-c2c(N)ncnc2Nc2ccc(Oc3ccnn3C)c(Cl)c2)n1
IC50 (SK-BR-3): 4 nM
IC50 (A-431): 66 nM

inhibition [13]: 2%
inhibition (Insulin receptor): 0%
inhibition [14]: 0%
inhibition [15]: 0%
inhibition [16]: 0%
inhibition [17]: 42%
inhibition [18]: 14%
inhibition [19]: 13%
inhibition [20]: 0%
inhibition [21]: 0%
inhibition [22]: 15%
inhibition [23]: 77%
inhibition [24]: 0%
inhibition [25]: 68.2%
inhibition [26]: 0%
inhibition [27]: 15%
inhibition [28]: 15%
inhibition [29]: 87.5%
inhibition [30]: 0%
inhibition [31]: 0%
inhibition [32]: 0%
inhibition (Focal adhesion kinase 1): 0%
SMILES: C=CC(=O)NCc1coc(-c2c(N)ncnc2Nc2ccc(OCc3ccccn3)c(Cl)c2)n1

half-life at 5 µM ([1]; liver microsomes): > 100 min
half-life at 5 µM ([2]; liver microsomes): > 100 min
half-life at 5 µM ([3]; liver microsomes): 54 min
half-life at 5 µM ([4]; liver microsomes): > 100 min
SMILES: C=CC(=O)NCc1coc(-c2c(N)ncnc2Nc2ccc(Oc3cccc(F)c3)c(Cl)c2)n1
IC50 (SK-BR-3): 0.5 nM
IC50 (A-431): 75 nM

half-life at 5 µM ([1]; liver microsomes): 44 min
half-life at 5 µM ([2]; liver microsomes): 9 min
half-life at 5 µM ([3]; liver microsomes): 16 min
half-life at 5 µM ([4]; liver microsomes): 27 min
SMILES: C=CC(=O)NCc1coc(-c2c(N)ncnc2Nc2ccc(OCc3ccccn3)c(F)c2)n1
IC50 (SK-BR-3): 6.1 nM
IC50 (A-431): 63 nM

half-life at 5 µM ([1]; liver microsomes): 24 min
half-life at 5 µM ([2]; liver microsomes): 15 min
half-life at 5 µM ([3]; liver microsomes): 16 min
half-life at 5 µM ([4]; liver microsomes): 39 min
SMILES: C=CC(=O)NCc1coc(-c2c(N)ncnc2Nc2ccc(Oc3ccccn3)c(Cl)c2)n1
IC50 (SK-BR-3): 1.7 nM
IC50 (A-431): 36 nM

Further lines, the compound ahead of its results:

SMILES: C=CC(=O)NCCNC(=O)c1c(N)ncnc1Nc1ccc(OCc2ccccn2)c(Cl)c1
IC50 (SK-BR-3): > 1000 nM
IC50 (A-431): > 1000 nM

SMILES: C=CC(=O)Nc1cccc(-c2cncnc2Nc2ccc(OCc3ccccn3)c(Cl)c2)c1
IC50 (SK-BR-3): 6.1 nM
IC50 (A-431): 593 nM

SMILES: C=CC(=O)NCc1cc(-c2cncnc2Nc2ccc(OCc3ccccn3)c(Cl)c2)on1
IC50 (SK-BR-3): 122 nM
IC50 (A-431): 2.2 nM

SMILES: C=CC(=O)NCc1coc(-c2c(N)ncnc2Nc2ccc(Oc3ccc(Cl)cc3Cl)c(Cl)c2)n1
IC50 (SK-BR-3): 6.5 nM
IC50 (A-431): 105 nM

SMILES: C=CC(=O)NCc1coc(-c2c(N)ncnc2Nc2ccc(Oc3ccc(C)nc3)c(Cl)c2)n1
IC50 (SK-BR-3): 6.1 nM
IC50 (A-431): 68 nM

SMILES: C=CC(=O)NCc1coc(-c2c(N)ncnc2Nc2ccc(Cl)c(Cl)c2F)n1
half-life at 5 µM ([1]; liver microsomes): > 100 min
IC50 (SK-BR-3): 92.6 nM
half-life at 5 µM ([2]; liver microsomes): 74 min
half-life at 5 µM ([3]; liver microsomes): > 100 min
half-life at 5 µM ([4]; liver microsomes): > 100 min
IC50 (A-431): 282 nM

SMILES: C=CC(=O)NCC#Cc1cncnc1Nc1ccc(OCc2ccccn2)c(Cl)c1
IC50 (SK-BR-3): > 1000 nM
IC50 (A-431): > 1000 nM

SMILES: C=CC(=O)NCc1coc(-c2c(N)ncnc2Nc2ccc(Oc3cccc(Cl)c3Cl)c(Cl)c2)n1
IC50 (SK-BR-3): 18.2 nM
IC50 (A-431): 113 nM

SMILES: C=CC(=O)NCc1coc(-c2c(N)ncnc2Nc2ccc(Oc3ccccc3F)c(Cl)c2)n1
IC50 (SK-BR-3): 4.7 nM
IC50 (A-431): 29 nM

SMILES: C=CC(=O)NCc1coc(-c2c(N)ncnc2Nc2ccc(Oc3cc(C(F)(F)F)nn3C)c(Cl)c2)n1
half-life at 5 µM ([1]; microsomes): > 100 min
IC50 (SK-BR-3): 3.3 nM
half-life at 5 µM ([2]; microsomes): > 100 min
half-life at 5 µM ([3]; microsomes): > 100 min
half-life at 5 µM ([4]; microsomes): > 100 min
IC50 (A-431): 65 nM

SMILES: C=CC(=O)NCc1coc(-c2cncnc2Nc2ccc(OCc3ccccn3)c(Cl)c2)n1
IC50 (SK-BR-3): 9.7 nM
IC50 (A-431): 105 nM
